Measurements as given in PubChem BioAssay AID638 (SRMLSC, 2007).
Hit rate of the full screen: of about 1,300 compounds, about 65 (5%) were called active.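 The calls were made as follows: active = growth inhibition reaching a set limit at one or more tested doses; inactive = the rest.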 The list is a sample of the results. Measured potencies and affinities stand elsewhere.

Assay: growth inhibition of wild-type E. coli, dose response, BW25113 wild type, OD615 (AID 638)
Details: at 100 µM (top of the series) unless noted
Outline: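 assay system = wild-type Escherichia coli strain BW25113 growth | medium = Kanamycin-supplemented LB broth | measured by = optical density (absorbance) at 615 nm | timing = bacterial exposure to compound 20 h at 37 °C | doses = compound concentration series | measure = IC50 from 4-parameter logistic, bounds fixed 0–100% | controls = chloramphenicol 30 µM control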

SMILES	growth inhibition
CCCCCOC(=O)c1ccc(NC(=O)c2ccco2)cc1	-0.06% (inactive)
COc1ccccc1N1CCN(C(=O)c2cc(-c3ccc(C)cc3)on2)CC1	-0.92% (inactive)
COc1nc(N(c2ccccc2)c2ccccc2)nc(-n2ccnc2)n1	12.7% (inactive)
COc1ccc(S(=O)(=O)Nc2ccc(S(=O)(=O)N3CCCCC3)cc2)cc1	-5.18% (inactive)
CC1=CC(C)(C)N2C(=O)C3(SCC(=O)N3c3ccc(O)cc3)c3cc(C)cc1c32 (stereo not drawn)	1.81% (inactive)
CC1=C(C(=O)OCC(C)C)C(c2cc3c(cc2Br)OCO3)NC(=O)N1C (stereo not drawn)	12.5% (inactive)
CCOc1ccccc1N1CCN(Cc2ccc(Br)s2)CC1	-0.45% (inactive)
O=C(CS(=O)(=O)c1ccccc1)Nc1nc(-c2ccccc2)cs1	7.34% (inactive)
CN(C)c1ccc(/C=N/n2ncc3ccccc32)cc1	-3.99% (inactive)
COc1ccc(-c2cc3nc4c(c(N5CCC6(CC5)OCCO6)n3n2)CCCC4)cc1	0.64% (inactive)
CCc1nc(N2CCCCC2)c2oc3ccccc3c2n1	-1.03% (inactive)
COc1ccc(C2CC(c3ccccc3)n3nc(NC(=O)c4cccs4)nc3N2)cc1 (stereo not drawn)	3.83% (inactive)
COc1ccc(-c2nnc(SCc3cc(C)cc(C)c3)o2)cc1	-1.05% (inactive)
CCC(Oc1ccccc1)C(=O)Nc1ccc(-c2nnc(-c3ccco3)o2)cc1 (stereo not drawn)	-9.73% (inactive)
Cc1onc(-c2ccccc2)c1C(=O)OCC(=O)c1ccccc1	1.87% (inactive)
N#Cc1cn(CCOc2ccccc2F)c2ccccc12	-0.93% (inactive)
C=CCn1c(NC(C)c2cc(Cl)ccc2O)nc2ccccc21 (stereo not drawn)	13.7% (inactive)
Cc1ccc(-n2c(=O)[nH]cc(C(=O)Nc3ccc4c(c3)OCCO4)c2=O)cc1C	-5.27% (inactive)
C=CCOC(=O)C(C#N)c1nc2ccccc2nc1N1CCCC1 (stereo not drawn)	-1.85% (inactive)
Cc1ccc(-c2nnc3sc(CCc4ccccc4)nn23)cc1	9.95% (inactive)
N#C/C(=C\c1cccs1)Sc1nc2ccccc2s1	-8.78% (inactive)
CCOC(=O)N1CCN(C(=O)COc2ccc(S(=O)(=O)Nc3ccc(OCC)cc3)cc2)CC1	3.01% (inactive)
CCOC(=O)c1cn(CC)c2cc(N3CCOCC3)c(F)cc2c1=O	4.05% [at 50 µM] (inactive)
Cn1c(=O)c2c(SCc3cccnc3)nc(CC(C)(C)C)nc2n(C)c1=O	1.92% (inactive)

SMILES	growth inhibition
C=C(C)COc1ccc(-c2n[nH]c(C)c2Oc2ccccc2OC)c(O)c1	0.02% (inactive)
O=c1c2ccccc2nc(SCc2cn3ccsc3n2)n1-c1ccccc1F	-8.01% (inactive)
O=c1c2c(nc3c(-c4cccc5ccccc45)c[nH]n13)CCC2	-1.35% (inactive)
Cc1ccc(Cl)cc1N1CCN(C(=O)c2ccc(NS(=O)(=O)c3c(C)noc3C)cc2)CC1	-7.75% (inactive)
Cn1c(=O)c2c(nc(N3CCCCCC3)n2Cc2cccc3ccccc23)n(C)c1=O	-1.26% (inactive)
O=C(NCc1ccco1)c1cc2sccc2n1Cc1ccccc1	-6.37% (inactive)
CC1=C(C#N)c2nc(N)c(C#N)c(C)c2/C1=C\c1ccccc1	-0.01% (inactive)
CSc1nc2ccc(NS(=O)(=O)c3ccc4c(c3)OCCO4)cc2s1	-7.17% (inactive)
CN1C(=O)C2(OCC(COc3ccc(Cl)cc3)O2)c2ccccc21 (stereo not drawn)	-7.83% (inactive)
CCCCCn1c(N2CCC(Cc3ccccc3)CC2)nc2c1c(=O)[nH]c(=O)n2C	-11.3% (inactive)
C=C(C)COc1ccc(-c2n[nH]c(C)c2-c2ccccc2)c(O)c1	20.5% (active)
Cc1ccc(O)c(C(=O)CC(=O)c2cccc(F)c2)c1	11.9% (inactive)
N=c1n(CCN2CCOCC2)c2ccccc2n1CC(=O)c1ccc(Cl)c(Cl)c1	-3.82% (inactive)
CCn1c2ccccc2c2cc(NC(=O)c3ccco3)ccc21	-3.49% (inactive)
CC1CCCCC1n1c(=S)[nH]c2ccccc2c1=O (stereo not drawn)	-0.57% (inactive)
CCc1cc2c3c(c(=O)oc2cc1O)CCCC3	-5.58% (inactive)
COC(=O)c1c(NC(=O)CCc2ccc(C)o2)sc(C)c1C	3.59% (inactive)
c1csc(-c2nc3nc4ccccc4nc3n2Cc2ccc3c(c2)OCO3)c1	-7.29% (inactive)
CCSc1nnc(NC(=O)c2nc(-c3ccccc3)n(-c3ccccc3)n2)s1	-4.83% (inactive)
Cc1nc2c(C(=O)NCCC3=CCCCC3)c[nH]n2c(=O)c1Cl	5.42% (inactive)
O=C1c2ccccc2C(O)(Cc2ccccc2)N1C1CCCCC1 (stereo not drawn)	-0.01% (inactive)
CCCN(CCC)C(=O)CSc1nc2ccccc2c(=O)n1C1CCCC1	-6.85% (inactive)
O=C(Nc1nc2n(n1)C(c1ccc(Cl)cc1)CC(c1ccc(Cl)cc1)N2)c1ccco1 (stereo not drawn)	13% (active)
Cc1cc2n(n1)C(c1ccc3c(c1)OCO3)Nc1c(C)cccc1-2 (stereo not drawn)	-5.6% (inactive)

SMILES	growth inhibition
CCC(CC)c1nnc(NC(=O)c2c(-c3ccccc3)noc2C)s1	9.3% (inactive)
Cc1cccc(N2C(N)=C(C#N)C(C#N)(C#N)C2c2ccccc2)c1 (stereo not drawn)	-0.76% (inactive)
CC(=Nc1ccc(O)cc1)c1sc2ccccc2c1O	-1.71% (inactive)
CCOC(=O)c1ccccc1NC(=O)C(C)Oc1ccccc1 (stereo not drawn)	-0.25% (inactive)
CCc1ccc2[nH]c(=O)c(C(c3nnnn3CCOC)N3CCN(c4ccc(F)cc4)CC3)cc2c1 (stereo not drawn)	-0.14% (inactive)
O=C(CN1CCN(S(=O)(=O)c2ccc(F)cc2)CC1)Nc1ccc(Cl)c(C(F)(F)F)c1	1.58% (inactive)
CCCc1nc(SCC(=O)N2CCC(Cc3ccccc3)CC2)c2c(=O)n(C)c(=O)n(C)c2n1	-7.24% (inactive)
Cc1ccc(C)c(Cn2c(CN(C)Cc3ccccc3)nc3c2c(=O)n(C)c(=O)n3C)c1	-10% (inactive)
CC1CCCCN1S(=O)(=O)c1ccc(C(=O)Nc2nnc(-c3cccs3)o2)cc1 (stereo not drawn)	2.23% (inactive)
CCOc1ccccc1N1CCN(C(=O)Nc2ccc(F)c(Cl)c2)CC1	-9.1% (inactive)
Cc1ccc(Cn2ccc(NC(=O)c3cc(CC(C)C)on3)n2)cc1	0.62% (inactive)
N#Cc1c(NC(=O)c2ccc(Br)o2)n(-c2ccccc2)c2nc3ccccc3nc12	-13.4% (inactive)
Clc1ccc(OCCn2ccnc2)c2ccccc12	12.7% [at 50 µM] (inactive)
O=C(Nc1ccccc1N1CCCCC1)c1cccs1	1.03% (inactive)
c1csc(-c2noc(COc3ccc4c(c3)CCCC4)n2)c1	14.2% (inactive)
CC(C)(C)C(=O)Cn1c(=N)n(Cc2ccccc2)c2ccccc21	1.06% (inactive)
COC(=O)c1ccsc1NC(=O)CN1CCN(c2ccc(F)cc2)CC1	-9.19% (inactive)
CC1CCC(C(C)C)C(OC(=O)COC(=O)c2ccc(=O)[nH]c2)C1 (stereo not drawn)	1.53% (inactive)
Cc1ccc(C)n1-n1cnc2sc(-c3ccccc3)cc2c1=O	-14.3% (inactive)
Cc1cc(-c2ccco2)c(C#N)c2nc3ccccc3n12	-4.65% (inactive)
CCOc1ccc(S(=O)(=O)Nc2cccc(Cl)c2)cc1	20% (active)
Cc1cccc(Nc2nc(-c3ccccn3)cs2)n1	4.37% (inactive)
CCCCn1c(NC(=O)c2ccccc2)c(C#N)c2nc3ccccc3nc21	-8.7% (inactive)
CCSc1nnc(NC(=O)CSc2nccn2-c2cccc(C)c2C)s1	2.99% (inactive)

SMILES	growth inhibition
COc1ccc(OC)c(S(=O)(=O)N2CCN(c3c(C)cccc3C)CC2)c1	-10% (inactive)
COc1ccc(OC)c(S(=O)(=O)n2cnc3cc(C)c(C)cc32)c1	-5.06% (inactive)
O=c1[nH]c(=O)n(C2CCCCCC2)c(O)c1C=NCc1ccc(F)cc1	-0.14% (inactive)
COc1ccc(C2c3sc(=O)[nH]c3SC3C4CCC(C4)C23)cc1 (stereo not drawn)	0.8% (inactive)
O=C(OC1CCCCC1)c1ccc(NC(=O)c2ccco2)cc1	2.7% (inactive)
O=C1CC(c2ccco2)CC2=C1C1c3ccccc3C(=O)N1c1ccccc1N2 (stereo not drawn)	-3.27% (inactive)
COc1ccccc1OCC(=O)N(Cc1nc(-c2ccccc2)no1)C1CCCCC1	-2.24% (inactive)
CCCCOC(=O)Nc1ccc(C(=O)OCCC)cc1	6.71% (inactive)
CCn1c(=O)c(C(=O)Nn2c(C)nc3ccccc3c2=O)c(O)c2ccccc21	2.63% (inactive)
CC(C)(C)N1C(=O)Cc2c1nc(N)c1c(N)nc(N3CCCCC3CO)c(C#N)c21 (stereo not drawn)	-2.72% (inactive)
Cc1cccc(NC(=O)c2cc(NC(=O)C3CCCCC3C(=O)O)ccc2N2CCCCC2)c1 (stereo not drawn)	-4.25% (inactive)
CC(OC(=O)c1ccccc1NCc1ccco1)C(=O)Nc1ncc(Cl)cc1Cl (stereo not drawn)	11.2% (inactive)
CCOc1ccc2[nH]c3c(N4CCN(c5ccccn5)CC4)ncnc3c2c1	-8.17% (inactive)
CCCc1cc(C(=O)Nc2cccc(Cl)c2)no1	12.5% (inactive)
CC(C)COC(=O)NCCOC(=O)Nc1cccc(Cl)c1	18.9% (inactive)
O=C(Nc1ccc2nc(-c3cccs3)[nH]c2c1)c1ccco1	15% (inactive)
CCCCCc1cc(O)c2c(C)cc(=O)oc2c1	7.24% (inactive)
C=C(C)Cn1c(N2CCC(Cc3ccccc3)CC2)nc2c1c(=O)[nH]c(=O)n2C	-2.32% (inactive)
CCn1c(Cn2nnc(-c3ccccc3)n2)nnc1SCc1ccc(Cl)c(Cl)c1	-0.33% (inactive)
CCCCOc1ccc(S(=O)(=O)N2CCCCCC2)cc1	6.59% (inactive)
CCc1c(O)nc(SCC(=O)Nc2ccc(C)cc2)n(C2CCCCC2)c1=O	-10.1% (inactive)
